Data reported in ChEMBL document CHEMBL3632592, “Identification of Highly Promising Antioxidants/Neuroprotectants Based on Nucleoside 5'-Phosphorothioate Scaffold. Synthesis, Activity, and Mechanisms of Action” (J Med Chem, 2015).

Tests used:
[1] = tested on: Serum; assay: Drug level in human serum treated with ADP at 37 degC measured over 24 hrs by HPLC analysis; format: ADME, cell-free
How it was run: (§1)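 Incubation in human blood serum and in RPMI-1640 at 37 °C for 0.5–24 h. The HPLC peak integration of each nucleotide is followed over time, and half-life comes from the decay. The products AMP and adenosine are seen as HPLC peaks.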

[2] = Drug level in RPMI-1640 medium treated with ADP at 37 degC measured over 24 hrs by HPLC analysis; format: physicochemical; how it was run: as §1
[3] = Metal chelating activity assessed as inhibition of Fe2+-ferrozine complex formation at 200 uM after 10 mins relative to control; format: physicochemical
How it was run: (§2)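 Competitive ferrozine assay. FeSO4 (final 10 µM) and ferrozine (final 20 µM) are mixed with nucleotide in DDW at final 25–200 µM and agitated 10 min at room temperature. Absorbance of the Fe(II)-ferrozine complex is read at 562 nm with and without compound, and inhibition of complex formation is calculated. Three experiments, mean ± S.D.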

[4] = Neuroprotective activity against Fe2+-induced oxidative damage in rat primary cortical neurons assessed as cell viability after 24 hrs by MTT assay; format: functional, cell-based; details: Cerebral cortex neuron
How it was run: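 Rat (1-day-old) cortical neurons were grown serum-free in DMEM/F12 with B-27 on poly-ornithine, treated with Ara-C and cultured 5 d. Cells were pretreated with nucleotide (0.01–25 µM), then exposed to FeSO4 3 µM final for 24 h. MTT 1 mg/mL was added for 2 h at 37 °C, formazan dissolved in DMSO, A550 read. Viability given as % of vehicle control; three independent experiments in triplicate.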

[5] = Half life in human serum at 37 degC by HPLC analysis; format: ADME, cell-free
How it was run: (§3)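 Nucleotides were incubated in human blood serum or RPMI-1640 at 37 °C for 0.5–24 h. Hydrolysis was followed by the change in HPLC peak integration of each analogue over time, and half-life was derived from this.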

[6] = Metal chelating activity assessed as inhibition of Fe2+-ferrozine complex formation after 10 mins; format: physicochemical; how it was run: as §2
[7] = Antioxidant activity assessed as ABTS radical scavenging activity after 7 mins; format: physicochemical
How it was run: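 ABTS radical cation made from 7 mM ABTS with 2.45 mM persulfate (final), kept in the dark at room temperature 12–16 h. It was then diluted in water pH 7.4 to A734 0.80 and mixed with compound or Trolox standard (final 0–60 µM). A734 was read at 7 min. Percent inhibition plotted against concentration; at least three runs, in triplicate.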

[8] = Half life of the compound in RPMI-1640 medium at 37 degC by HPLC analysis; format: ADME; how it was run: as §3
[9] = tested on: Serum; assay: Drug metabolism in human serum assessed as formation of adenosine at 37 degC measured over 24 hrs by HPLC analysis; format: ADME, cell-free; how it was run: as §1
[10] = Antioxidant activity assessed as inhibition of Fe2+-induced DMPO-OH adduct formation from H2O2 preincubated for 30 secs followed by DMPO/H2O2 addition measured after 150 secs by ESR analysis; format: physicochemical
How it was run: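 Fenton/ESR spin trapping: 1 mM ammonium iron(II) sulfate was added to 5–500 µM compound, then Tris buffer pH 7.4 (final pH 7.2–7.4). After 30 s, 100 mM DMPO and 100 mM H2O2 were added (stock concentrations). The ESR spectrum was recorded 150 s after H2O2, at room temperature. DMPO-OH adduct expressed as % of control containing FeSO4, H2O2 and DMPO only.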

| SMILES | Drug metabolism [1] | Drug metabolism [2] | inhibition (INH) [3] | EC50 [4] | half-life [5] | IC50 [6] | IC50 [7] | half-life [8] | Drug metabolism [9] | IC50 [10] |
| --- | --- | --- | --- | --- | --- | --- | --- | --- | --- | --- |
| Nc1ncnc2c1ncn2[C@@H]1O[C@H](CO)[C@@H](O)[C@H]1O [ADENOSINE] | metabolite_detected | metabolite_detected | – | – | – | – | – | – | – | – |
| Nc1ncnc2c1ncn2[C@@H]1O[C@H](COP(=O)(O)OP(=O)(O)O)[C@@H](O)[C@H]1O [ADENOSINE DIPHOSPHATE] | – | – | 40% | 19 µM | 1.5 h | > 200 µM | 30 µM | 1.5 h | metabolite_detected | 170 µM |
